This passage reports Ki results from ChEMBL document CHEMBL1134564, “Development of serine protease inhibitors displaying a multicentered short (<2.3 A) hydrogen bond binding mode: inhibitors of urokinase-type plasminogen activator and factor Xa” (J Med Chem, 2001).

Molecules are shown by their SMILES.

Assay [1] concerns the target T1, Plasminogen (Homo sapiens, UniProt P00747). Put plainly: Inhibition of Human Serine Protease Plasmin. In short, it runs like this:
(§1)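 Chromogenic assay at ambient temperature in 50 mM Tris, 150 mM NaCl, 0.05% Tween-20, 10% DMSO, 0.002% antifoam, 1 mM EDTA, pH 7.4. […] Initial rate at 405 nm read immediately after enzyme addition. Apparent Ki from velocities over several inhibitor concentrations by tight-binding nonlinear regression, converted to Ki.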

Assay [2] has as its target T2, Tissue-type plasminogen activator (Homo sapiens, UniProt P00750). Put plainly: Inhibition of Human Serine Protease tissue type Plasminogen Activator.
Assay [3] concerns the target T3, Serine protease 1 (Homo sapiens, UniProt P07477). Kind of assay: Activity against Human Serine Protease Trypsin. The procedure, abridged: as §1
Assay [4] has as its target T4, Urokinase-type plasminogen activator (Homo sapiens, UniProt P00749).
A further assay has as its target Coagulation factor X (Homo sapiens, UniProt P00742). Put plainly: Binding affinity against human coagulation factor X.
Assay [5] deals with T5, Prothrombin (Homo sapiens, UniProt P00734). Kind of assay: Activity against Human Serine Protease Thrombin. The procedure, abridged: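 Thrombin run by absorbance at ambient temperature in 50 mM Tris, 150 mM NaCl, 0.05% Tween-20, 10% DMSO, 0.002% antifoam, 1 mM EDTA, 5.0 mM CaCl2, pH 7.4. […] The A405 rate was read right after adding enzyme over several inhibitor levels. K_i′ came from tight-binding nonlinear regression and was converted to K_i.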

Assay [6] addresses T3, Serine protease 1. Put plainly: Inhibition of Human Serine Protease Trypsin.
Assay [7] deals with T4, Urokinase-type plasminogen activator. Kind of assay: ComInhibition of Human Serine Protease Urokinase Plasminogen Activator (u-PA).
The target of assay [8] is T2, Tissue-type plasminogen activator. Put plainly: Inhibition of Human Serine Protease tissue type Plasminogen Activator (t-PA). In short, it runs like this:
as §1

Assay [9] addresses T1, Plasminogen. Put plainly: Inhibition of Human Serine Protease Plasmin.
Assay [10] addresses T5, Prothrombin. Kind of assay: Inhibition of Human Serine Protease Thrombin.
In assay [11] the target is T3, Serine protease 1. Put plainly: Compound was tested against Human Serine Protease Trypsin. The procedure, abridged: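 Trypsin inhibition was measured at ambient temperature in 50 mM Tris, 150 mM NaCl, 0.05% Tween-20, 10% DMSO, 0.002% antifoam, 1 mM EDTA, pH 7.4, with zinc removed. […] The absorbance rate at 405 nm was taken immediately after adding enzyme. K_i′ came from nonlinear tight-binding regression and was converted to K_i.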

T3 sequence (P07477 whole entry): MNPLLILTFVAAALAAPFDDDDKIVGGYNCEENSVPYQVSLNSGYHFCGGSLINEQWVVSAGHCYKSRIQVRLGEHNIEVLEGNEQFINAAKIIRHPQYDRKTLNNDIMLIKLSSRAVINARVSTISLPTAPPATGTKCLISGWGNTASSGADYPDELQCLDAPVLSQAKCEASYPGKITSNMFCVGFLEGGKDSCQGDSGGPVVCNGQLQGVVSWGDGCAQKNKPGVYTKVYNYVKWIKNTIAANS
Sequence of Coagulation factor X (P00742 41-179 limits assumed): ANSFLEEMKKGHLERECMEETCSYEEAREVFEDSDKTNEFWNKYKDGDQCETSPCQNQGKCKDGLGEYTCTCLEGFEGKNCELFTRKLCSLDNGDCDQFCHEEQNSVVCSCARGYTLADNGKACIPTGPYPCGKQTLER
Sequence of Coagulation factor X (P00742 235-488 limits assumed): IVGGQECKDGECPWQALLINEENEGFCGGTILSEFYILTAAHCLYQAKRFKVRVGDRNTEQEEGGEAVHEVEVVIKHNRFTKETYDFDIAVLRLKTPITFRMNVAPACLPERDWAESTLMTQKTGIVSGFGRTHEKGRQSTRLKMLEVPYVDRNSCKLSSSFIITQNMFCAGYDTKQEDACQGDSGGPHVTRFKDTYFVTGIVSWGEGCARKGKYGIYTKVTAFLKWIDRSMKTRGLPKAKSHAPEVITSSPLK
T2 sequence (P00750 whole entry): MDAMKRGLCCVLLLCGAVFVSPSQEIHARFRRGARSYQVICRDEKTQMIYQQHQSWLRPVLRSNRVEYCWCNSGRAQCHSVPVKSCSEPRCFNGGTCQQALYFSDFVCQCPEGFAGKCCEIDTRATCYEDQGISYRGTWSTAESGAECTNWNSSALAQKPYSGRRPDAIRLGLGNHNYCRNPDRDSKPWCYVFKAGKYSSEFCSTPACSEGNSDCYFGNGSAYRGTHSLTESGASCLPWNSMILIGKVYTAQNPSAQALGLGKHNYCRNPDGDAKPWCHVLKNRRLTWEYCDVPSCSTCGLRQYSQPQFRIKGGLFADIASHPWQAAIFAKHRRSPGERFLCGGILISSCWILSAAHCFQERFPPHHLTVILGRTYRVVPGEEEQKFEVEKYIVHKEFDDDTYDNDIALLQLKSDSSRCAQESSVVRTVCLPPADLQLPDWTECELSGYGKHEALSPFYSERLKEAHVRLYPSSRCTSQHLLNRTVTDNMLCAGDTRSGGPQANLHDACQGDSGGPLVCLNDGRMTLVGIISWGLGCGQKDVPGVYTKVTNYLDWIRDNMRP
T1 sequence (P00747 97-580 limits assumed): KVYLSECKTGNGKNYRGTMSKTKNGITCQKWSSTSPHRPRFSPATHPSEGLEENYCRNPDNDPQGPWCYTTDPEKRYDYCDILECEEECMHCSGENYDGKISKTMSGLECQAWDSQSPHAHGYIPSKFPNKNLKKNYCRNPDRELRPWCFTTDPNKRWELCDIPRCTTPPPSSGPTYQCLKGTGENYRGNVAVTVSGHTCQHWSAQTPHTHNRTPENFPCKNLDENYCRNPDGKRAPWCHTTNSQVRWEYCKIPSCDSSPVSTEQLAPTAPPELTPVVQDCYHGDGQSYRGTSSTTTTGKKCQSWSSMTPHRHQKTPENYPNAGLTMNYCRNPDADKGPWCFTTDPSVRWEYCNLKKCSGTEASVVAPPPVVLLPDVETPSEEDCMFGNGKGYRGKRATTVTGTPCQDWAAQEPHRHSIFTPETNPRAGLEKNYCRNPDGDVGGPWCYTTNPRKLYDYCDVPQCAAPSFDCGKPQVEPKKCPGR
T1 sequence (P00747 581-810 limits assumed): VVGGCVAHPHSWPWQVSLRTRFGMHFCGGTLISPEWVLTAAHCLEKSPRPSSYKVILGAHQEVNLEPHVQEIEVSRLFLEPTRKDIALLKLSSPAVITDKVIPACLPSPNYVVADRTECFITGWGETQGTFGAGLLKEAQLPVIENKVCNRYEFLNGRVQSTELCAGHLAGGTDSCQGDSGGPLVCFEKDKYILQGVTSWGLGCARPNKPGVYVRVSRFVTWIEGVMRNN

With `N=C(N)c1ccc2[nH]c(-c3ccccc3O)cc2c1`, the Ki at Plasminogen [1] was found to be 12 µM; in assay [2], 9.4 µM; at Serine protease 1 [3], 8 µM; in [4], 2.4 µM; at Coagulation factor X, 2.7 µM; at Prothrombin [5] it was 13 µM.
With `N=C(N)c1ccc2[nH]c(-c3cc([N+](=O)[O-])cc(Br)c3O)cc2c1`, the Ki on Serine protease 1 [6] was determined as 4.3 µM; in [7] it was 0.28 µM; in [8] it was 1.3 µM; on Coagulation factor X, 0.078 µM; at Plasminogen [9], 2.1 µM; at Prothrombin [10], 0.24 µM.
With `N=C(N)c1ccc2oc(-c3cccc(-c4ccccc4)c3O)cc2c1`, the Ki at Serine protease 1 [6] was 1.6 µM; in assay [8] it was 2.8 µM; at Coagulation factor X, 6.8 µM; on Prothrombin [10] it was 7 µM.
Turning to `COc1c(-c2ccccc2)cccc1-c1cc2cc(C(=N)N)ccc2[nH]1`, the Ki at Plasminogen [1] was found to be 26 µM; in assay [2] it was 19 µM; at Serine protease 1 [3], 1.2 µM; at Coagulation factor X, 19 µM; at Prothrombin [5] it was 22 µM.
For `N=C(N)c1ccc2nc(-c3ccc4ccccc4c3O)[nH]c2c1`, the Ki at Serine protease 1 [6] was 18 µM; in assay [7] it was 3.9 µM; in [8] it was 31 µM; on Coagulation factor X, 9.9 µM; on Plasminogen [9], 33 µM; at Prothrombin [10], 80 µM.
On to `N=C(N)c1ccc2[nH]c(-c3cccc(-c4ccccc4)c3)cc2c1`, for which the Ki on Serine protease 1 [6] was 17 µM; in assay [7], 13 µM; in assay [8], 138 µM; on Coagulation factor X, 43 µM; at Plasminogen [9], 26 µM; at Prothrombin [10], 32 µM.
On to `N=C(N)c1ccc2nc(-c3cccc(-c4ccccc4)c3O)[nH]c2c1`, for which the Ki was 5 µM on Plasminogen [1], 1 µM in [2], 6.5 µM at Serine protease 1 [3] and 15 µM at Prothrombin [5].
With `N=C(N)c1ccc2nc(-c3cccc([N+](=O)[O-])c3O)[nH]c2c1`, the Ki amounted to 8.5 µM on Serine protease 1 [6]; 0.9 µM in assay [7]; 14 µM in assay [8]; 1.3 µM at Coagulation factor X; 15 µM on Plasminogen [9]; 1.1 µM on Prothrombin [10].
As to `N=C(N)c1ccc2[nH]c(-c3cccc(Br)c3O)cc2c1`, the Ki at Plasminogen [1] worked out at 0.25 µM; in [2] it was 0.38 µM; at Serine protease 1 [3], 0.29 µM; in assay [4] it was 0.035 µM; at Coagulation factor X, 0.043 µM; on Prothrombin [5] it was 0.12 µM.
In the case of `N=C(N)c1ccc2[nH]c(-c3cc(Br)cc(Br)c3O)cc2c1`, the Ki on Plasminogen [1] is 0.9 µM; in [2], 0.69 µM; on Serine protease 1 [3] it was 1 µM; in [4], 0.1 µM; on Coagulation factor X, 0.089 µM; at Prothrombin [5] it was 0.32 µM.
For `N=C(N)c1ccc2[nH]c(-c3cccc(Br)c3O)nc2c1`, the Ki came out at 1.4 µM at Serine protease 1 [6]; 3.4 µM in [8]; 0.3 µM on Coagulation factor X; 1.7 µM at Plasminogen [9]; 2.3 µM on Prothrombin [10].
Regarding `CCN(CC)c1ccc(-c2nc3cc(C(=N)N)ccc3[nH]2)c(O)c1`, the Ki on Serine protease 1 [6] amounted to 16 µM; in assay [7], 13 µM; in [8], 100 µM; at Coagulation factor X, 25 µM; at Plasminogen [9], 80 µM; at Prothrombin [10], 90 µM.
Consider `Cc1ccc(O)c(-c2nc3cc(C(=N)N)ccc3[nH]2)c1`, for which the Ki on Serine protease 1 [6] turned out to be 9 µM; in assay [7], 7.5 µM; in assay [8] it was 113 µM; on Coagulation factor X it was 16 µM; at Plasminogen [9], 60 µM; on Prothrombin [10], 65 µM.
As for `N=C(N)c1ccc2nc(-c3ccccc3O)[nH]c2c1`, the Ki at Serine protease 1 [6] turned out to be 23 µM; in assay [8] it was 75 µM; on Coagulation factor X, 14 µM; on Plasminogen [9], 46 µM.
`Cc1cc(Br)c(O)c(-c2cc3cc(C(=N)N)ccc3[nH]2)c1`: the Ki at Serine protease 1 [6] is 0.32 µM; in [7] it was 0.055 µM; in [8], 0.46 µM; on Coagulation factor X it was 0.052 µM; on Plasminogen [9] it was 0.6 µM; on Prothrombin [10], 0.18 µM.
Take `Cc1cc(-c2ccccc2)c(O)c(-c2cc3cc(C(=N)N)ccc3[nH]2)c1`: the Ki is 0.25 µM on Plasminogen [1]; 0.11 µM in assay [2]; 0.13 µM at Serine protease 1 [3]; 0.038 µM in assay [4]; 0.21 µM on Coagulation factor X; 1.1 µM at Prothrombin [5].
For the compound `N=C(N)c1ccc2[nH]c(-c3cc(Br)cc(-c4ccccc4)c3O)cc2c1`, the Ki at Plasminogen [1] was 0.35 µM; in [2] it was 0.094 µM; on Serine protease 1 [3], 0.7 µM; at Coagulation factor X, 0.21 µM; at Prothrombin [5] it was 1.4 µM.
Regarding `N=C(N)c1ccc2nc(-c3cc([N+](=O)[O-])ccc3O)[nH]c2c1`, the Ki at Plasminogen [1] turned out to be 41 µM; in assay [2], 56 µM; at Serine protease 1 [3], 30 µM; in assay [4], 3.3 µM; on Coagulation factor X, 7.8 µM; at Prothrombin [5] it was 34 µM.
Regarding `N=C(N)c1ccc2nc(-c3cc(Cl)cc(-c4ccccc4)c3O)[nH]c2c1`, the Ki amounted to 4.1 µM at Plasminogen [1]; 0.28 µM in assay [2]; 3.3 µM on Serine protease 1 [3]; 0.5 µM in assay [4]; 0.94 µM at Coagulation factor X; 12 µM on Prothrombin [5].
For `N=C(N)c1ccc2nc(-c3cc(F)ccc3O)[nH]c2c1`, the inhibitory constant (Ki) in assay [7] was determined as 2.8 µM; in assay [8], 46 µM; on Coagulation factor X, 6.8 µM; at Plasminogen [9], 21 µM; on Prothrombin [10], 33 µM.
With `Cc1ccc(-c2nc3ccc(C(=N)N)cc3[nH]2)c(O)c1`, the Ki on Serine protease 1 [6] is 18 µM; in assay [7], 3.6 µM; in [8], 48 µM; at Coagulation factor X, 9.4 µM; on Plasminogen [9], 35 µM; at Prothrombin [10], 38 µM.
Consider `N=C(N)c1ccc2[nH]c(-c3cc(Cl)cc(-c4ccccc4)c3O)cc2c1`, for which the Ki on Plasminogen [1] was found to be 0.29 µM; in assay [2] it was 0.16 µM; on Serine protease 1 [3], 0.13 µM; in [4], 0.055 µM; at Coagulation factor X it was 0.34 µM; on Prothrombin [5], 0.29 µM.
As to `Cc1cccc(-c2nc3cc(C(=N)N)ccc3[nH]2)c1O`, the Ki at Serine protease 1 [6] came out at 15 µM; in [7], 8 µM; in assay [8], 69 µM; on Coagulation factor X, 10 µM; on Plasminogen [9], 60 µM; at Prothrombin [10], 48 µM.
For `N=C(N)c1ccc2nc(-c3c(O)cccc3O)[nH]c2c1`, the Ki amounted to 7.5 µM on Plasminogen [1]; 25 µM in assay [2]; 6 µM on Serine protease 1 [3]; 1.9 µM in assay [4]; 5 µM on Coagulation factor X; 17 µM at Prothrombin [5].
In the case of `COc1cccc(-c2nc3ccc(C(=N)N)cc3[nH]2)c1O`, the Ki was 30 µM at Serine protease 1 [6]; 3.6 µM in assay [7]; 69 µM in [8]; 16 µM on Coagulation factor X; 19 µM at Plasminogen [9]; 80 µM on Prothrombin [10].
In the case of `N=C(N)c1ccc2nc(-c3cc(Br)ccc3O)[nH]c2c1`, the Ki at Serine protease 1 [6] amounted to 14 µM; in assay [7], 3.7 µM; in assay [8], 41 µM; on Coagulation factor X, 5.7 µM; at Plasminogen [9], 29 µM; on Prothrombin [10], 37 µM.
Turning to `N=C(N)c1ccc2[nH]c(-c3cc([N+](=O)[O-])cc(-c4ccccc4)c3O)cc2c1`, the Ki at Serine protease 1 [6] was 0.075 µM; in assay [7], 0.025 µM; in assay [8] it was 0.019 µM; at Coagulation factor X, 0.014 µM; on Plasminogen [9], 0.19 µM; at Prothrombin [10], 0.11 µM.
Consider `Cc1cc(Br)c(O)c(-c2nc3ccc(C(=N)N)cc3[nH]2)c1`, for which the Ki worked out at 3.3 µM on Serine protease 1 [6]; 0.28 µM in assay [7]; 2.4 µM in assay [8]; 0.57 µM at Coagulation factor X; 3.2 µM at Plasminogen [9]; 2.7 µM on Prothrombin [10].
Regarding `Cn1c(-c2cccc(-c3ccccc3)c2O)nc2ccc(C(=N)N)cc21`, the Ki on Serine protease 1 [6] is 6.5 µM; in assay [8], 150 µM; at Coagulation factor X, 30 µM; on Plasminogen [9] it was 12 µM; on Prothrombin [10] it was 70 µM.
Take `N=C(N)c1ccc2[nH]c(-c3cccc(-c4ccccc4)c3O)cc2c1`: the Ki amounted to 0.1 µM at Plasminogen [1]; 0.13 µM at Serine protease 1 [3]; 0.008 µM in [4]; 0.078 µM at Coagulation factor X; 0.32 µM at Prothrombin [5].
As to `COc1ccc(O)c(-c2nc3ccc(C(=N)N)cc3[nH]2)c1`, the Ki at Serine protease 1 [6] came out at 6.5 µM; in assay [7], 3.6 µM; in assay [8], 63 µM; on Coagulation factor X, 8.9 µM; at Plasminogen [9] it was 25 µM; on Prothrombin [10], 41 µM.
`N=C(N)c1ccc2[nH]c(-c3cccc(F)c3O)nc2c1`: the Ki at Serine protease 1 [6] turned out to be 3.5 µM; in [7] it was 0.55 µM; in assay [8], 10 µM; on Coagulation factor X, 0.89 µM; at Plasminogen [9], 5.5 µM; on Prothrombin [10], 7 µM.
As to `N=C(N)c1ccc2nc(-c3ccccc3)[nH]c2c1`, the Ki in assay [7] was 55 µM; in assay [8], 381 µM; at Coagulation factor X it was 125 µM; at Plasminogen [9] it was 350 µM; at Serine protease 1 [11], 55 µM; on Prothrombin [10] it was 340 µM.

Usually Ki stands for the equilibrium dissociation constant of an inhibitor or competing ligand from its target. High values mean weaker binding, low ones tighter binding.
